Experimental data published in ChEMBL document CHEMBL6177916, “Synthesis, in silico and bio-evaluation studies of new isothiocyanate derivatives with respect to COX inhibition and H2S release profiles” (RSC Med Chem, 2025).
Calls of active or inactive are those of the source. The calls are words filed in the database; no cut-off is given here.

Assays:
RAW264.7 [1] = experiment: Cytotoxicity against mouse RAW264.7 cells assessed as cell viability at 10 to 20 uM measured after 24 hrs by MTT assay; type: functional, cell-based; settings: dose 10-20 µM
Summary of the method: (§1)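 RAW 264.7 murine macrophages were seeded at 4 × 10^5 cells per mL and grown 24 h at 37 °C. They were then stimulated with 1 μg mL−1 LPS, with or without compound (DMSO-dissolved) at 10 and 20 μM, for 24 h. MTT was added for 2 h, formazan was dissolved in DMSO, and A570/620 was read. Controls were no inhibitor/no LPS and LPS alone, with comparisons made against LPS alone. Data are ≥3 biological replicates, mean ± SEM, one-way ANOVA with Dunnett.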

[2] = Induction of H2S release in PBS at pH 7.4 at 100 uM measured over 4 hrs by microplate reader based analysis; type: functional
Summary of the method: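 Compounds (DMSO-dissolved) were diluted to 100 μM final in phosphate buffer, pH 7.4, containing 1 mM L-cysteine. This was combined with a detection mix of N,N-dimethyl-1,4-phenylenediamine sulfate (20 mM) plus 1% w/v Zn(OAc)2, reacted with 30 mM FeCl3. A670 was read every 5 min until no meaningful increase was seen.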

RAW264.7 [3] = experiment: Antiinflammatory activity against LPS induced mouse RAW264.7 cells assessed as decrease in cell viability at 10 to 20 uM relative to control; type: functional; settings: dose 10-20 µM; summary of the method: as §1
[4] = target: T1, Prostaglandin G/H synthase 2 (Homo sapiens, UniProt P35354); experiment: Inhibition of human recombinant COX-2 using arachidonic acid as substrate at 10 uM preincubated for 10 mins followed by substrate addition and measured after 30 secs
T1 sequence (P35354 whole entry): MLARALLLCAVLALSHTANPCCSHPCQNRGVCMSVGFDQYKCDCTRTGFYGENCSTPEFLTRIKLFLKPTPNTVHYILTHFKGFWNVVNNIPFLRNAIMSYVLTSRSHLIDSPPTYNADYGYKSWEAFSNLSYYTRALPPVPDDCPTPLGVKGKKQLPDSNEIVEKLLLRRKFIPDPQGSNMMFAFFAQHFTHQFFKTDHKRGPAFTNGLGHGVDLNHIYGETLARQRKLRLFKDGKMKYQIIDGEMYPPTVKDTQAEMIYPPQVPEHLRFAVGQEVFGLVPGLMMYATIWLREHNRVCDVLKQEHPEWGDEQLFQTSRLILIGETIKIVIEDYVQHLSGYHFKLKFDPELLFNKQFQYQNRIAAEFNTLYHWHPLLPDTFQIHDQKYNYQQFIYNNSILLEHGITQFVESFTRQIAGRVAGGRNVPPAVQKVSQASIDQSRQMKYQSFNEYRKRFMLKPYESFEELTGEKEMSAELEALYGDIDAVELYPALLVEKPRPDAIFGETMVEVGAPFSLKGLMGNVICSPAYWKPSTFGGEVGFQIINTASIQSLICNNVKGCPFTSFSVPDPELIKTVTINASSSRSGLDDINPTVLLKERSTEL

| SMILES | Activity (RAW264.7 [1]) | Activity [2] | Activity (RAW264.7 [3]) | IC50 [4] |
| --- | --- | --- | --- | --- |
| CC(C)CC(=O)OCCc1ccc(N=C=S)cc1 | inactive | 11.7 µM |  |  |
| N#Cc1cc(CCO)ccc1N=C=S | inactive | 35.7 µM | <80% |  |
| COc1ccc(C(=O)OCCc2ccc(N=C=S)cc2)cc1 | inactive | 11.2 µM |  |  |
| OCCc1ccc(N=C=S)c(Br)c1 | inactive | 35.5 µM | <80% |  |
| O=C(OCCc1ccc(N=C=S)cc1)c1ccc([N+](=O)[O-])cc1 | inactive | 11.5 µM | <80% |  |
| C[S+]([O-])CCCCN=C=S (configuration not stated) [SULFORAPHANE] |  | 43.5 µM |  | 6.35 µM |
| OCCc1ccc(N=C=S)cc1 | inactive | 36.8 µM | <80% |  |
| O=C(OCCc1ccc(N=C=S)cc1)c1ccccc1 | inactive | 11.3 µM | <80% |  |
| O=C(OCCc1ccc(N=C=S)cc1)c1ccc(F)cc1 |  | 10.9 µM |  |  |
